MEKK2wt PB1 HTS: raises or lowers MEK5 binding to wildtype human MEKK2 PB1 domain; binding response (% of control), % at 10 µM; bead flow cytometry, Alexa488-MEK5 binding to MEKK2 WT; actives lie on both sides; Q9Y2U5; actives 1.1% (n = 290,000); in the data active = binding response below about 67% or above about 130%
MEKK2mut PB1 HTS: signal of MEK5 binding to mutant human MEKK2 PB1 domain; bead flow cytometry, Alexa488-MEK5 binding to MEKK2 mutant; percent response, % at 10 µM; actives 0.35% (n = 290,000); AID 1530; in the data active = percent response above about 24%, passing the limit was not always enough
VIM-2 inh: blocks Pseudomonas aeruginosa VIM-2 metallo-beta-lactamase; purified VIM-2, nitrocefin hydrolysis, epi-absorbance fluorescence; inhibition, % at 5.6 µM; actives 0.89% (n = 290,000);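 active = inhibition above the mean of all tested compounds plus 3 SD, cutoff set per screening run, cut at about 7.5% in these data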;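 note: red hydrolysis product quenches plate fluorescence so inhibitors raise well fluorescence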
MEKK3 PB1 HTS: MEKK3-MEK5 PB1 interaction, increase or decrease | Q99759 | bead-based flow cytometry, Alexa488-MEK5 binding to MEKK3; actives lie on both sides; 0 = blocked by unlabeled MEK5, 100 = vehicle | binding response (% of control), % at 10 µM | actives 1.4% (n = 290,000);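 active = binding response more than 3 SD above or below the average of its plate-row segment, actives on both sides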;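 note: Alexa488 bead fluorescence after subtracting the streptavidin-only scavenger bead signal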
Target sequence (Q99759 whole entry, looked up): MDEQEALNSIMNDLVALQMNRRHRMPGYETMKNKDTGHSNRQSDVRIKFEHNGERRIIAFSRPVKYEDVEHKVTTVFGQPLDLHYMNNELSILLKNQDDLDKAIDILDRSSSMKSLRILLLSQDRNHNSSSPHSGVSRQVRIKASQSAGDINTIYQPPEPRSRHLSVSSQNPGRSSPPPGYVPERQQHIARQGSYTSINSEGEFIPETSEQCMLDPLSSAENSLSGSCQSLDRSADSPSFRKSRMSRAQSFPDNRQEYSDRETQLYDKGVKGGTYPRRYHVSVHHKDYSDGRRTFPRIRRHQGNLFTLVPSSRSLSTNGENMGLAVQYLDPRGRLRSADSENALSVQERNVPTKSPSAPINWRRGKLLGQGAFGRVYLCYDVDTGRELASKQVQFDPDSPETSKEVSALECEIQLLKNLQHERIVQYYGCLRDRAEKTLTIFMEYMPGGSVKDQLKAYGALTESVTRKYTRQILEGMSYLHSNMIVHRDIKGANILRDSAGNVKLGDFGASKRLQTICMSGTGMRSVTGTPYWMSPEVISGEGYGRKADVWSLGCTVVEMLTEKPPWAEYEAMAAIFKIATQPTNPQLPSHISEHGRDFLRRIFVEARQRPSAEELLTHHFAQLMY
IMP-1 inhibitor: blocks Pseudomonas aeruginosa IMP-1 metallo-beta-lactamase. inhibition, % at 5.6 µM. actives 0.45% (n = 290,000). purified IMP-1, nitrocefin hydrolysis, epi-absorbance fluorescence;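 active = inhibition above the mean plus 3 SD of all compounds in the same screening run, cut at about 4.5% in these data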
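System: purified IMP-1 / Input: IMP-1 dispensed at 0.2 nM / Medium: 50 mM HEPES pH 7.1, 50 µM ZnSO4, 0.05% Brij 35 / Timing: 15 min enzyme–compound preincubation, then 25 min nitrocefin reaction, 25 °C / Technique: plate fluorescence quenching by hydrolysis product, ex 480/em 530 nm / Repeats: singlicate testing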
MEKK2wt confirm: raises or lowers MEK5 binding to wildtype human MEKK2, retest | shares compounds with MEKK3 PB1 HTS | bead flow cytometry, Alexa488-MEK5 binding to MEKK2 WT; actives lie on both sides | binding response (% of control), % at 10 µM | actives 2.4% (n = 5,900) | AID 1892; in the data active = binding response below about 16% or above about 210%; inactive = in between
MEKK2mut confirm: signal of MEK5 binding to mutant human MEKK2, retest | shares compounds with MEKK3 PB1 HTS | bead flow cytometry, Alexa488-MEK5 binding to MEKK2 mutant | percent response, % at 10 µM | actives 2% (n = 5,900) | AID 1893; in the data active = percent response mostly above about 71%, no sharp cut-off; inactive = mostly below about 38%;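 note: higher means compound restores mutant binding toward wildtype level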
MEKK3-MEK5 inh: confirmation of inhibitors of MEK5 binding to human MEKK3 | actives 1.8% (n = 5,900) | AID 1894 | bead flow cytometry, Alexa488-MEK5 binding to MEKK3; active compounds read low | shares compounds with MEKK3 PB1 HTS | binding response (% of control), % at 10 µM;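 active = binding response below 72% of control, or above a set upper limit, though filed actives all read lower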;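 note: lower values mean stronger disruption of MEK5 binding to MEKK3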
Numbers stand for hits; 0 = inactive; ? = inconclusive; - = no result given; [ ] = dose if it differs, or a comment. Rows were chosen to be rich in hits. Some 3.4% of all compounds tested hit in one or more screens of this group.

SMILES	MEKK2wt PB1 HTS	MEKK2mut PB1 HTS	VIM-2 inh	MEKK3 PB1 HTS	IMP-1 inhibitor	MEKK2wt confirm	MEKK2mut confirm	MEKK3-MEK5 inh
CCc1nnc(NC(=O)c2c(C)nn(-c3ccccc3)c2Cl)s1	?	0	0	?	0	-	-	-
CC(C)C(C(=O)Nc1ccc(N2CCOCC2)cc1)N1C(=O)c2ccccc2C1=O (stereo not drawn)	-2.0[inhibitor]	0	0	2.0[inhibitor]	0	0	0	0
N#Cc1nc(-c2cccc3ccccc23)oc1NCCN1CCCCC1	159	0	0	0	0	0	0	0
CS(=O)(=O)N(CC(=O)N1CCN(c2ccc(F)cc2)CC1)c1cccc(Cl)c1	0	0	0	0	0	-	-	-
COc1cccc(NC(=S)NN2C(C)CCCC2C)c1 (stereo not drawn)	0	0	0	132	0	0	0	0
Nn1c(CSc2ccccn2)nc2ccccc2c1=O	0	0	0	0	0	-	-	-
Cc1ccc(-n2nc(C)c3c(C)onc3c2=O)cc1	0	0	0	0	0	-	-	-
CC/C(=N\NC(=O)c1c(C)nc2ccccn12)c1ccccc1	0	0	0	0	0	-	-	-
COCCN(CCOC)C(=O)C1CCCN(S(=O)(=O)c2ccc(NC(=O)OC)cc2)C1 (stereo not drawn)	0	0	0	0	0	-	-	-
Cc1cccc(C2Nc3ccccc3C(=O)N2CCc2ccccc2)n1 (stereo not drawn)	0	0	0	0	0	-	-	-
CC(=O)N1N=C(c2ccncc2)OC12CCCCCC2	0	0	0	0	0	-	-	-
Cc1ccc2[nH]c(=O)c(COC(=O)C3CCCCC3)cc2c1	0	0	0	129	0	0	0	0
COCCCn1c(SCC(=O)Nc2ccc(C(C)=O)cc2)nc2ccccc2c1=O	0	0	0	39[inhibitor]	0	0	0	0
COCCNC(=O)c1onc(CSc2ccc(F)cc2)c1C(=O)NCCOC	0	0	-	0	-	-	-	-
C=CCN(C(=O)c1oc2c(Cl)cc(C)cc2c1C)C1CCS(=O)(=O)C1 (stereo not drawn)	0	0	0	0	0	-	-	-
CCN(C(=O)CSc1ncccc1C(=O)OC(C)C)c1cccc(C)c1	-3.0[inhibitor]	0	0	0.0[inhibitor]	0	0	0	0
Cc1csc(N2CCCC2c2nc3cc(C(F)(F)F)ccc3n2CCOCCO)n1 (stereo not drawn)	0	0	-	0	-	-	-	-
Cc1ccc(S(=O)(=O)N2CCOCC2)cc1NC(=O)COC(=O)C1COc2ccccc2O1 (stereo not drawn)	0	0	0	144	0	0	0	0
CCC(=O)NC(=S)Nc1ccc(OC)cc1OC	0	0	0	134	0	0	0	0
CC(C)(C)c1ccc(-c2c(C#N)c(N)nc3c2CCCC3)s1	0	0	0	0	0	-	-	-
CCN1C(c2ccccc2)=C(c2ccccc2)S/C1=C\C=C1/SC(=S)N(C)C1=O	-8.0	0	0	33[inhibitor]	0	0	0	70
CO/N=C(\c1nonc1N)N1CCN(c2ccc([N+](=O)[O-])cc2Cl)CC1	0	0	0	0	0	-	-	-
CN1CCc2c(n(CC(O)CNCc3ccccc3)c3ccccc23)C1=O (stereo not drawn)	0	0	0	0	0	-	-	-
COc1ccc(CNCC(O)(c2ccc(Cl)cc2)c2ccc(Cl)cc2)cc1OC	179.0	0	0	0	0	0	0	0
COc1cc(/C=N/NC(=O)c2cc(-c3c(C)nn(-c4ccccc4)c3C)n[nH]2)ccc1O	0	0	0	0	0	-	-	-
SMILES	MEKK2wt PB1 HTS	MEKK2mut PB1 HTS	VIM-2 inh	MEKK3 PB1 HTS	IMP-1 inhibitor	MEKK2wt confirm	MEKK2mut confirm	MEKK3-MEK5 inh
OC(C#CCN1CCCC1)(c1ccccc1)c1cccnc1 (stereo not drawn)	0	0	0	0	0	-	-	-
CC1(c2ccc(OC(F)F)cc2)NC(=O)N(CC(=O)Nc2ccc(S(N)(=O)=O)cc2)C1=O (stereo not drawn)	0	0	0	46.0[inhibitor]	0	0	0	0
COc1ccccc1C1CC(=O)NC(C)=C1C(=O)OC(C)C (stereo not drawn)	0	0	0	49[inhibitor]	0	0	0	0
CC(C(=O)NCCN1C(=O)S/C(=C\c2cccs2)C1=O)N1C(=O)c2ccccc2C1=O (stereo not drawn)	0	0	0	146	0	0	0	0
NNc1nnnc2c1sc1nc(N3CCOCC3)c3c(c12)CCCC3	0	0	0	0	0	-	-	-
O=C(CSCc1ccc(Br)cc1)N=Nc1c(O)[nH]c2ccccc12	0	0	0	146	0	0	0	0
C=CCSC1=C(C#N)C(c2ccccc2OC)CC(=O)N1 (stereo not drawn)	0	0	0	0	0	-	-	-
C=CCNS(=O)(=O)c1cccc2cc(C(=O)O)c(O)cc12	136	0	0	134	0	0	0	0
CN(CCS(=O)(=O)c1ccc(Cl)cc1)Cc1cccnc1	0	0	0	138	0	0	0	0
Brc1cnc2nc(SC/C=C/c3ccccc3)[nH]c2c1	0	0	0	0	0	-	-	-
Cc1ccc2nc(N(CCCN(C)C)C(=O)CN3C(=O)c4ccccc4C3=O)sc2c1	0	0	0	0	0	-	-	-
Cc1cc(C)c2cc(C(=O)N3CCC(N4CCCCC4)CC3)[nH]c2c1	0	0	0	0	0	-	-	-
COc1ccc([N+](=O)[O-])cc1NC(=O)C(C)N1CCCC1 (stereo not drawn)	0	0	0	0	0	-	-	-
CCOC(=O)N1CCN(S(=O)(=O)c2ccc(C(=O)N(CCN(C)C)c3nc4ccc(CC)cc4s3)cc2)CC1	136.0	0	0	0	0	0	0	0
COc1ccc(CCNC(=O)C(=O)NCc2ccccn2)cc1	0	0	0	135	0	0	0	0
COC(=O)C(C)N(C#N)c1nc(C)cc(C)n1 (stereo not drawn)	0	0	0	131.0	0	0	0	0
CCOC(=O)CC1C(=O)NCCN1c1nc2ccc(C)cn2c(=O)c1/C=C1\SC(=S)N(CC(C)C)C1=O (stereo not drawn)	55[inhibitor]	0	0	0	0	0	0	0
CCN(CC)c1ccc2cc(C(C)=O)c(=O)oc2c1	0	0	0	0	0	-	-	-
O=C1c2ccccc2S(=O)(=O)c2cc(N3CCOCC3)ccc21	0	0	-	82[inhibitor]	-	0	0	0
CC(C)c1ccc(N2C(=O)/C(=C/N(C)C)SC2=S)cc1	62.0[inhibitor]	0	0	0	0	0	0	0
O=c1cc(O)c2sc3nc4c(c(C(F)(F)F)c3c2[nH]1)CCCCC4	0	0	0	0	0	-	-	-
CN(C)CCCN(C(=O)c1cccs1)c1nc(-c2ccccc2)cs1	147.0	0	0	0	0	0	0	0
O=C(NCc1nc2ncc(Br)cc2[nH]1)c1ccccc1	0.0[inhibitor]	0	0	0.0[inhibitor]	0	0	0	0

Source: PubChem BioAssay
